From ChEMBL document CHEMBL1129264, “Mercaptoacyl dipeptides as orally active dual inhibitors of angiotensin-converting enzyme and neutral endopeptidase” (1996) come the findings set out here.

Format in all cases: organism-based
The target of assay [1] is T1, Angiotensin-converting enzyme (Rattus norvegicus) (UniProt P47820).
T1 sequence (whole entry): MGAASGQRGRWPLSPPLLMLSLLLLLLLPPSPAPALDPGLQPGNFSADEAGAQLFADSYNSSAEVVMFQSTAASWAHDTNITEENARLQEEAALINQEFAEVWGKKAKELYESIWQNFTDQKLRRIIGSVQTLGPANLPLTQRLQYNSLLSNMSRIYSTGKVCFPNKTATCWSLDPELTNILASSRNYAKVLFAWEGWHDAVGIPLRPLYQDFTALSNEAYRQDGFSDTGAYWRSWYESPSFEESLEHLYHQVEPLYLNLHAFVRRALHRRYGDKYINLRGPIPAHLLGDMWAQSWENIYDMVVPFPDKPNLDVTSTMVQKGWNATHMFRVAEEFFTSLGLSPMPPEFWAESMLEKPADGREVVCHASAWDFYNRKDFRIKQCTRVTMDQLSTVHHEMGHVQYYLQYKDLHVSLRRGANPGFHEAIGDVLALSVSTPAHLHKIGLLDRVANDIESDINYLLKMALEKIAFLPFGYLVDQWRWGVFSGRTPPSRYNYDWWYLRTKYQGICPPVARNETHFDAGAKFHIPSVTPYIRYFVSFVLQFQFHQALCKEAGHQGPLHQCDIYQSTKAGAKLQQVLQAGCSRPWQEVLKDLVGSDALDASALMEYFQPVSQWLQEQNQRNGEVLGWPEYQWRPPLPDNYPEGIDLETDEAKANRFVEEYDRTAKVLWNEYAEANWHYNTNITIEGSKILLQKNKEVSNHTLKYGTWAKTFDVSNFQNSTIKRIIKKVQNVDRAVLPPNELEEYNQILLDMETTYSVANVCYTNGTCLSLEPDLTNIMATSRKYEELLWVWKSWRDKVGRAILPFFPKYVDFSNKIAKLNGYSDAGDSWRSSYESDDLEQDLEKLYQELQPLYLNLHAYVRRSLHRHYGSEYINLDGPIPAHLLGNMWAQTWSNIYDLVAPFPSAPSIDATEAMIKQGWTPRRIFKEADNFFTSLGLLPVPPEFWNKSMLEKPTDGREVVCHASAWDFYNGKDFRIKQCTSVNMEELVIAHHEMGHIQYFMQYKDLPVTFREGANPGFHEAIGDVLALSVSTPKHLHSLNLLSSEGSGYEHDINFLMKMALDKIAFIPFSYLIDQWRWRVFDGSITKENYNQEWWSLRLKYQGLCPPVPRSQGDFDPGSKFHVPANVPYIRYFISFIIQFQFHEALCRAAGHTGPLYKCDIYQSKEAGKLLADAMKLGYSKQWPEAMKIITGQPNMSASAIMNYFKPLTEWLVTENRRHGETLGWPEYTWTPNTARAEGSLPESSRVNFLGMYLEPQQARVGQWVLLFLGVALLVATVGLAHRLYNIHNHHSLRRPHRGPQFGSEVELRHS
The experiment in a line: Compound was tested for plasma inhibition of Angiotensin I converting enzyme activity in the conscious rat. Expressed as Inhibition of AI pressor response at 2 hr at a dose of 13.1 mg/kg po. More on the design: dose 13.1 mg/kg. In outline:
(§1)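 Male conscious normotensive Sprague-Dawley rats (275-390 g), given femoral arterial and venous catheters under methohexital sodium (75 mg/kg ip) anesthesia. Next day, pressor responses to three angiotensin-I challenges (300 ng/kg iv) recorded by direct arterial pressure. Compound then dosed orally, and AI challenge repeated at set times. Each post-dose response compared with the mean of the three baseline responses, giving % inhibition.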

For assay [2], the target named is T1, Angiotensin-converting enzyme (Rattus norvegicus). Kind of assay: Compound was tested for plasma inhibition of Angiotensin I converting enzyme activity in the conscious rat. Expressed as Inhibition of AI pressor response at 6 hr at a dose of 13.1 mg/kg po. Set-up: dose 13.1 mg/kg. An outline of the steps:
(§2)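 Male conscious normotensive Sprague-Dawley rats (275-390 g), prepared under methohexital sodium (75 mg/kg ip) with femoral arterial and venous catheters. The next day, pressor responses to three angiotensin-I challenges (300 ng/kg iv) were recorded. Compound was then given orally and angiotensin-I challenges were repeated at set times. Percent inhibition is relative to the mean of the three baseline responses.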

Assay [3] shares this target. The experiment in a line: Compound was tested for plasma inhibition of Angiotensin I converting enzyme activity in the conscious rat. Expressed as Inhibition of AI pressor response at 1 hr at a dose of 13.1 mg/kg po. Set-up: dose 13.1 mg/kg. In outline: as §1
The target is the same in assay [4]. Kind of assay: Compound was tested for plasma inhibition of Angiotensin I converting enzyme activity in the conscious rat. Expressed as Inhibition of AI pressor response at 4 hr at a dose of 13.1 mg/kg po. More on the design: dose 13.1 mg/kg. An outline of the steps: as §2
For assay [5] the target is unchanged. The experiment in a line: Compound was tested for plasma inhibition of Angiotensin I converting enzyme activity in the conscious rat. Expressed as Inhibition of AI pressor response at 2 hr at a dose of 12.8 mg/kg po. More on the design: dose 12.8 mg/kg. An outline of the steps: as §1
Assay [6] shares this target. Kind of assay: Compound was tested for plasma inhibition of Angiotensin I converting enzyme activity in the conscious rat. Expressed as Inhibition of AI pressor response at 4 hr at a dose of 12.8 mg/kg po. Set-up: dose 12.8 mg/kg. In outline: as §1
The target is the same in assay [7]. The experiment in a line: Compound was tested for plasma inhibition of Angiotensin I converting enzyme activity in the conscious rat. Expressed as Inhibition of AI pressor response at 6 hr at a dose of 12.8 mg/kg po. More on the design: dose 12.8 mg/kg. In outline:
as §2

Assay [8] has the same target. The experiment in a line: Compound was tested for plasma inhibition of Angiotensin I converting enzyme activity in the conscious rat. Expressed as Inhibition of AI pressor response at 1 hr at a dose of 12.8 mg/kg po. Set-up: dose 12.8 mg/kg. An outline of the steps: as §1
Assay [9] shares this target. Kind of assay: Compound was tested for plasma inhibition of Angiotensin I converting enzyme activity in the conscious rat. Expressed as Inhibition of AI pressor response at 4 hr at a dose of 10 mg/kg po. More on the design: dose 10 mg/kg. An outline of the steps: as §1
The target is the same in assay [10]. The experiment in a line: Compound was tested for plasma inhibition of Angiotensin I converting enzyme activity in the conscious rat. Expressed as Inhibition of AI pressor response at 1 hr at a dose of 10 mg/kg po. More on the design: dose 10 mg/kg. An outline of the steps: as §1
Assay [11] has the same target. Kind of assay: Compound was tested for plasma inhibition of Angiotensin I converting enzyme activity in the conscious rat. Expressed as Inhibition of AI pressor response at 2 hr at a dose of 10 mg/kg po. Set-up: dose 10 mg/kg. In outline:
as §1

Assay [12] has the same target. The experiment in a line: Compound was tested for plasma inhibition of Angiotensin I converting enzyme activity in the conscious rat. Expressed as Inhibition of AI pressor response at 6 hr at a dose of 10 mg/kg po. More on the design: dose 10 mg/kg. An outline of the steps:
as §2

Assay [13] shares this target. The experiment in a line: Compound was tested for plasma inhibition of Angiotensin I converting enzyme activity in the conscious rat. Expressed as Inhibition of AI pressor response at 1 hr at a dose of 14.3 mg/kg po. More on the design: dose 14.3 mg/kg. An outline of the steps: as §1
Assay [14] has the same target. The experiment in a line: Compound was tested for plasma inhibition of Angiotensin I converting enzyme activity in the conscious rat. Expressed as Inhibition of AI pressor response at 4 hr at a dose of 14.3 mg/kg po. Set-up: dose 14.3 mg/kg. In outline:
as §2

For assay [15] the target is unchanged. The experiment in a line: Compound was tested for plasma inhibition of Angiotensin I converting enzyme activity in the conscious rat. Expressed as Inhibition of AI pressor response at 6 hr at a dose of 14.3 mg/kg po. More on the design: dose 14.3 mg/kg. In outline: as §2
For assay [16] the target is unchanged. The experiment in a line: Compound was tested for plasma inhibition of Angiotensin I converting enzyme activity in the conscious rat. Expressed as Inhibition of AI pressor response at 2 hr at a dose of 14.3 mg/kg po. More on the design: dose 14.3 mg/kg. In outline:
as §1

Assay [17] shares this target. The experiment in a line: Compound was tested for plasma inhibition of Angiotensin I converting enzyme activity in the conscious rat. Expressed as Inhibition of AI pressor response at 2 hr at a dose of 11.7 mg/kg po. Set-up: dose 11.7 mg/kg. An outline of the steps: as §1
Assay [18] shares this target. Kind of assay: Compound was tested for plasma inhibition of Angiotensin I converting enzyme activity in the conscious rat. Expressed as Inhibition of AI pressor response at 6 hr at a dose of 11.7 mg/kg po. More on the design: dose 11.7 mg/kg. In outline:
as §2

The target is the same in assay [19]. The experiment in a line: Compound was tested for plasma inhibition of Angiotensin I converting enzyme activity in the conscious rat. Expressed as Inhibition of AI pressor response at 4 hr at a dose of 11.7 mg/kg po. More on the design: dose 11.7 mg/kg. In outline: as §1
Assay [20] has the same target. Kind of assay: Compound was tested for plasma inhibition of Angiotensin I converting enzyme activity in the conscious rat. Expressed as Inhibition of AI pressor response at 1 hr at a dose of 11.7 mg/kg po. More on the design: dose 11.7 mg/kg. In outline: as §1
For assay [21] the target is unchanged. The experiment in a line: Compound was tested for plasma inhibition of Angiotensin I converting enzyme activity in the conscious rat. Expressed as Inhibition of AI pressor response at 4 hr at a dose of 12.7 mg/kg po. Set-up: dose 12.7 mg/kg. In outline: as §1
For assay [22] the target is unchanged. The experiment in a line: Compound was tested for plasma inhibition of Angiotensin I converting enzyme activity in the conscious rat. Expressed as Inhibition of AI pressor response at 1 hr at a dose of 12.7 mg/kg po. Set-up: dose 12.7 mg/kg. An outline of the steps: as §1
For assay [23] the target is unchanged. Kind of assay: Compound was tested for plasma inhibition of Angiotensin I converting enzyme activity in the conscious rat. Expressed as Inhibition of AI pressor response at 6 hr at a dose of 12.7 mg/kg po. More on the design: dose 12.7 mg/kg. An outline of the steps: as §2
Assay [24] shares this target. The experiment in a line: Compound was tested for plasma inhibition of Angiotensin I converting enzyme activity in the conscious rat. Expressed as Inhibition of AI pressor response at 2 hr at a dose of 12.7 mg/kg po. More on the design: dose 12.7 mg/kg. An outline of the steps:
as §1

Regarding `CCOC(=O)[C@H](Cc1ccc(OC(=O)CC)cc1)NC(=O)C1(NC(=O)[C@H](SC(C)=O)C(C)C)CCCC1`, the inhibition in [1] was found to be 35%; in [2], 4%; in [3], 50%; in [4] it was 23%.

Consider `CCOC(=O)[C@H](Cc1ccc(O)cc1)NC(=O)C1(NC(=O)[C@H](SC(=O)CN(C)C)C(C)C)CCCC1`, for which the inhibition was 63% in assay [5], 35% in assay [6], 18% in assay [7] and 70% in [8].

As for `CCCCOC(=O)[C@H](Cc1ccc(O)cc1)NC(=O)C1(NC(=O)[C@H](SC(=O)COC)C(C)C)CCCC1`, the inhibition in assay [1] was found to be 75%; in [2] it was 54%; in assay [3] it was 76%; in [4], 58%.

Consider `CCCCOC(=O)[C@H](Cc1ccc(OC)cc1)NC(=O)C1(NC(=O)[C@H](SC(C)=O)C(C)C)CCCC1`, for which the inhibition was 70% in [5], 65% in assay [9], 58% in assay [7] and 75% in assay [8].

For `CCOC(=O)[C@H](CCc1ccccc1)N[C@H]1CCc2ccccc2N(CC(=O)O)C1=O`, the inhibition in assay [10] came out at 100%; in [11], 77%; in assay [9], 39%; in assay [12], 16%.

In the case of `CCOC(=O)[C@H](Cc1ccc(OC(=O)c2ccccc2)cc1)NC(=O)C1(NC(=O)[C@H](SC(C)=O)C(C)C)CCCC1`, the inhibition in [13] amounted to 45%; in assay [14], 36%; in [15] it was 10%; in [16] it was 30%.

As to `CCOC(=O)[C@H](Cc1ccc(OC)cc1)NC(=O)C1(NC(=O)[C@H](SC(=O)COC)C(C)C)CCCC1`, the inhibition stood at 91% in assay [17], 52% in [18], 76% in [19] and 81% in assay [20].

Take `CC(=O)S[C@@H](C(=O)NC1(C(=O)N[C@@H](Cc2ccc(O)cc2)C(=O)OC2CCCC2)CCCC1)C(C)C`: the inhibition in assay [21] was 33%; in assay [22] it was 58%; in [23] it was 29%; in assay [24], 51%.
